Results from different studies.

SMILES | assay | test system | setting | endpoint | result
C=CC(=O)NC1CCN(c2ncc3ncnc(Nc4ccc(Oc5ccc6c(c5)ncn6C)c(C)c4)c3n2)CC1 | – | – | pH 7.4 | logP | 4.7
OCc1ccc(-c2nn(Cc3ccccc3)c3ccccc23)o1 | – | male CD-1 mouse, plasma | intraperitoneal, 30 mg/kg | half-life | 1.3 h
Cc1nsc(-c2nnc3n2CCN(C(=O)c2ccc(F)cc2)[C@@H]3C)n1 | – | – | – | logP | 1.5
O=C1CCC(N2Cc3cc(CO)c(F)cc3C2=O)C(=O)N1 (stereo not drawn) | – | male CD-1 mouse, plasma | intravenous, 1 mg/kg, 1.02 min | concentration | 1790 ng/mL
Cc1cc2c(C(=O)O)cccc2n1-c1nc2c(c(NCc3ccccc3)n1)CCCN2 | metabolic stability | dog, liver microsomes | 1 µM, pH 7.4 | microsomal CLint | 1.15 µL/min/mg
NCc1cc2c(cc1F)C(=O)N(C1CCC(=O)NC1=O)C2 (stereo not drawn) | – | male CD-1 mouse, plasma | intravenous, 1 mg/kg, 30 min | concentration | 33.2 ng/mL
Cc1nc2ccc(OCc3ccc(C(F)(F)F)cc3)cc2[nH]1 | – | male BALB/c mouse, brain | intravenous, 1 mg/kg, 3 h | concentration | 402 ng/g
CN(C)C(=O)c1cc2cnc(Nc3ccc(-c4ccc5c(=O)cc(N6CCOCC6)oc5c4)cc3)nc2n1C1CCCC1.Cl | – | BALB/c mouse, plasma | oral, 20 mg/kg | half-life | 4.6 h
Cc1cccc(CNC(=O)c2cn(CCNC(=O)c3ccccc3Sc3c([N+](=O)[O-])ncn3C)c3cc4c(cc3c2=O)OCO4)n1 | metabolic stability | cynomolgus monkey, blood | 1 µM, whole blood | half-life | 5.92 h
Cc1ccccc1CN1C(=O)C2=C(CCN(Cc3ccccc3)C2)N2CCN=C12 | potentiometric | water | – | logP | 3.09
NCc1ccc(-c2nn(Cc3ccccc3)c3ccccc23)o1 | – | male CD-1 mouse, plasma | intravenous, 5 mg/kg | half-life | 1.08 h
CONC(=O)c1cccc2c1cc(C)n2-c1nc2c(c(NCc3ccccc3)n1)CCCN2 | metabolic stability | dog, liver microsomes | 1 µM, pH 7.4 | microsomal CLint | 84 µL/min/mg
Cc1ccc2c(c1)C(=O)[C@]1(O)CCN(c3ccc4nc(C)ccc4c3)C1=N2 | – | mouse, brain | intraperitoneal, 10 mg/kg, 30 min, single dose | concentration | 1000 nM
O=C(O)CC[C@H](NC(=O)N[C@@H](CCCCNC(=O)[C@H](Cc1ccc2ccccc2c1)NC(=O)[C@H]1CC[C@H](CNC(=O)CN2CCN(CC(=O)O)CCN(CC(=O)O)CCN(CC(=O)O)CC2)CC1)C(=O)O)C(=O)O | shake flask | water | – | logP | -1.01
CC(C)n1ncc2c(C(=O)NCC3(C)CNC3)cc(C3CC3)nc21 | – | female BALB/c mouse, plasma | intraperitoneal, 50 mg/kg, 2 h | concentration | 2230 ng/mL
